These results are taken from ChEMBL document CHEMBL1153965, “Inhibitors of hepatitis C virus NS3/4A: alpha-ketoamide based macrocyclic inhibitors” (Bioorg Med Chem Lett, 2009).

A short description of data set [1]: Cytotoxicity against human HuH7 cells. The class given is cell-based, Huh-7.
Data set [2] in a line: Inhibition of full length HCV NS3/4A protease by TRF assay. Details: species or system Hepacivirus hominis.
Data set [3] concerns Hepatitis C virus. The data set is described as follows: Antiviral activity against HCV replication infected in human HuH7 cells after 96 hrs by replicon assay in presence of 10% FCS. The format is functional, organism-based, Hepacivirus hominis, Huh-7. An outline of the steps:
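Compounds incubated with replicon cells at 37 °C for 96 h in medium containing 10% FCS, with inhibition of replication read out to give EC50.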
(A replicon is a self-replicating genome or part of one, used to study replication in cells.)

The nature of data set [4]: AUC (0 to infinity) in Wistar rat plasma at 5 mg/kg, po. The format is ADME, organism-based. The arrangement: time infinity, dose 5 mg/kg, route oral. An outline of the steps:
(§1)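 Male Wistar rats dosed orally at 5 mg/kg in PEG 400 vehicle, with plasma exposure measured. Values are geometric means from 3 animals.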

Data set [5] is described as follows: Cmax in Wistar rat at 5 mg/kg, po. Particulars: in vivo. Details: dose 5 mg/kg, route oral. The class given is ADME, organism-based. The procedure, abridged: as §1
Data set [6] in a line: Drug level in Wistar rat liver at 5 mg/kg, po after 4 hrs. Particulars: read-out: Drug uptake. The class given is ADME, organism-based. Details: dose 5 mg/kg, route oral.
Data set [7] can be described thus: Oral bioavailability in Wistar rat at 5 mg/kg. The format is ADME, organism-based. The conditions noted are these: in vivo.
Data set [8] has as its system Hepatitis C virus. The data set is described as follows: Antiviral activity against HCV replication infected in human HuH7 cells after 48 hrs by replicon assay in presence of 2% FCS. The conditions noted are these: Huh-7, 48 h.
For data set [9], the system named is Hepatitis C virus. The data set is described as follows: Antiviral activity against HCV replication infected in human HuH7 cells after 72 hrs by replicon assay in presence of 5% FCS. The conditions noted are these: Huh-7, 72 h.

Usually CC50 stands for the concentration at which the toxic effect on the cells reaches its halfway point. A word on the Ki: it is a dissociation constant, usually derived from enzyme kinetics or from competition with a known ligand. The term EC50 denotes the concentration giving half of the maximal effect. Broadly, the AUC(0-inf) is total exposure, with the tail of the curve extrapolated. Read a low AUC(0-inf) as low exposure. By Cmax is commonly meant the peak of the concentration-time curve. As a reminder, the bioavailability is dose-corrected exposure relative to a reference, in per cent. A lower bioavailability goes with little systemic uptake.

Turning to `CCC[C@H](NC(=O)[C@@H]1C[C@@H]2CN1C(=O)[C@H](C(C)(C)C)NC(=O)OCCCCCCc1cccc3c1CN(C3)C(=O)O2)C(=O)C(=O)NCc1ccccn1`, the CC50 in data set [1] was > 50000 nM. The affinity in data set [2] corresponds to a Ki of 176 nM. Moreover, the EC50 in [3] (Hepatitis C virus, Huh-7, 96 h) turned out to be 790 nM.

For `C=CCNC(=O)C(=O)[C@H](CCC)NC(=O)[C@@H]1C[C@@H]2CN1C(=O)[C@H](C(C)(C)C)NC(=O)OCCCCCCc1cccc3c1CN(C3)C(=O)O2`, in data set [1], the CC50 was > 50000 nM. Moreover, the AUC(0-inf) in data set [4] turned out to be 0.58 µM·h. For the same compound, the Ki in data set [2] came out at 71 nM. The concentration in data set [5] peaked (Cmax) at 160 nM. For the same compound, the concentration at 4 h in [6] came to 480 nM. The EC50 in [3] (Hepatitis C virus, Huh-7, 96 h) was found to be 550 nM.

For the compound `CCC[C@H](NC(=O)[C@@H]1C[C@@H]2CN1C(=O)[C@H](C(C)(C)C)NC(=O)OCCCCCc1cccc3c1CN(C3)C(=O)O2)C(=O)C(=O)NC1CC1`, the CC50 in data set [1] is > 50000 nM. The Ki in data set [2] was determined as 83 nM. For the same compound, the EC50 in [3] (Hepatitis C virus, Huh-7, 96 h) was determined as 600 nM.

As to `CCC[C@H](NC(=O)[C@@H]1C[C@@H]2CN1C(=O)[C@H](C(C)(C)C)NC(=O)OCCCCCCc1cccc3c1CN(C3)C(=O)O2)C(=O)C(=O)NC1CCC1`, the CC50 in data set [1] was > 50000 nM. The compound also came in with a Ki in data set [2] of 140 nM. Also, the EC50 in data set [3] (Hepatitis C virus, Huh-7, 96 h) was found to be 940 nM.

Consider `CCC[C@H](NC(=O)[C@@H]1[C@H]2CCC[C@H]2CN1C(=O)[C@@H](NC(=O)[C@@H](NC(=O)c1cnccn1)C1CCCCC1)C(C)(C)C)C(=O)C(=O)NC1CC1` [TELAPREVIR], for which the CC50 in data set [1] is > 50000 nM. Moreover, the AUC(0-inf) in [4] was 1.54 µM·h. The same compound came in with a Ki in data set [2] of 110 nM. For the same compound, the bioavailability in data set [7] was 34.8%. The EC50 turned out to be 354 nM in data set [8] and 1600 nM in data set [3] (Hepatitis C virus, Huh-7, 96 h). In [6], the concentration at 4 h worked out at 810 nM.

With `CCC[C@H](NC(=O)[C@@H]1C[C@@H]2CN1C(=O)[C@H](C(C)(C)C)NC(=O)OCCCCCCc1cccc3c1CN(C3)C(=O)O2)C(=O)C(=O)NC(C)c1ccccc1` (stereo not given in full), the CC50 in [1] was > 50000 nM. This compound showed a Ki in data set [2] of 140 nM. Moreover, the EC50 in [3] (Hepatitis C virus, Huh-7, 96 h) is > 500 nM.

Take `CCC(C)NC(=O)C(=O)C(CC(F)F)NC(=O)[C@@H]1C[C@@H]2CN1C(=O)[C@H](C(C)(C)C)NC(=O)OCCCCCCc1cccc3c1CN(C3)C(=O)O2` (single isomer, unassigned; diastereomer 1): the CC50 in data set [1] is > 50000 nM. Moreover, in data set [2], the Ki came out at 2400 nM. Moreover, the EC50 in data set [3] (Hepatitis C virus, Huh-7, 96 h) is > 12500 nM.

For `CCC[C@H](NC(=O)[C@@H]1C[C@@H]2CN1C(=O)[C@H](C(C)(C)C)NC(=O)OCCCCCCc1cccc3c1CN(C3)C(=O)O2)C(=O)C(=O)NCc1ccccc1`, in [1], the CC50 was > 50000 nM. The same compound registered a Ki in data set [2] of 242 nM. Besides, in data set [3] (Hepatitis C virus, Huh-7, 96 h), the EC50 is 1320 nM.

Consider `CCC(C)NC(=O)C(=O)C(CC(F)F)NC(=O)[C@@H]1C[C@@H]2CN1C(=O)[C@H](C(C)(C)C)NC(=O)OCCCCCCc1cccc3c1CN(C3)C(=O)O2` (single isomer, unassigned; diastereomer 2), for which the Ki in data set [2] is > 2900 nM. For the same compound, the EC50 in [3] (huh-7) is > 6250 nM.

As for `CC(C)(C)NC(=O)N[C@H](C(=O)N1C[C@H]2[C@@H]([C@H]1C(=O)NC(CC1CCC1)C(=O)C(N)=O)C2(C)C)C(C)(C)C` (stereo not given in full) [BOCEPREVIR], the CC50 in [1] was > 50000 nM. In [4], this compound showed an AUC(0-inf) of 0.21 µM·h. This compound had a Ki in [2] of 35 nM. In addition, the concentration in data set [5] peaked (Cmax) at 130 nM. In data set [7], the bioavailability came out at 3.5%. In addition, the EC50 in [9] was determined as 200 nM.

For the compound `CCC[C@H](NC(=O)[C@@H]1C[C@@H]2CN1C(=O)[C@H](C(C)(C)C)NC(=O)OCCCCCCc1cccc3c1CN(C3)C(=O)O2)C(=O)C(=O)NC1CCCC1`, the CC50 in data set [1] was > 50000 nM. This compound also displayed an inhibitory constant (Ki) in data set [2] of 78 nM. Moreover, in data set [3] (Hepatitis C virus, Huh-7, 96 h), the EC50 came to 1050 nM.

On to `CCC[C@H](NC(=O)[C@@H]1C[C@@H]2CN1C(=O)[C@H](C(C)(C)C)NC(=O)OCCCCCCc1cccc3c1CN(C3)C(=O)O2)C(=O)C(=O)NC(C)CC` (stereo not given in full), for which, in data set [1], the CC50 was > 50000 nM. This compound also yielded a Ki in data set [2] of 66 nM. Further, the EC50 in [3] (Hepatitis C virus, Huh-7, 96 h) was 520 nM.
